According to ChEMBL document CHEMBL3227986, “Design of species- or isozyme-specific enzyme inhibitors. 1. Effect of thymidine substituents on affinity for the thymidine site of hamster cytoplasmic thymidine kinase” (J Med Chem, 1979):
The source made the active and inactive calls. No cut-off for these calls is given here.

Experiments:
[1] = molecular target: T1, Thymidine kinase, cytosolic (Cricetulus griseus) (UniProt P09768); assay: Inhibition of thymidine kinase in BHK21 (C13) cells using thymidine as substrate assessed as formation of TMP at 0.28 mM; format: cell-based; details: Mesocricetus auratus
T1 sequence (whole entry): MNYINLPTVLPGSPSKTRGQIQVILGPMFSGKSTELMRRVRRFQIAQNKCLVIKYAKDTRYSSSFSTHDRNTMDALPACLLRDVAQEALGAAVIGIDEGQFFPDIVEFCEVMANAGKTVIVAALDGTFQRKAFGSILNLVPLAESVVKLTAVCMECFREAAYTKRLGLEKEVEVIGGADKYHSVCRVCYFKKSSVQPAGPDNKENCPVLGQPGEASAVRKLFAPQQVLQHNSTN
How it was run: (§1)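 BHK21(C13) 100000g supernatant in Tris-HCl 0.05 M pH 8.0, ATP 5 mM, MgCl2 2.5 mM, [14C]thymidine 3.6 μM, 10 min at 37 °C. Reaction stopped by boiling; [14C]TMP bound to DEAE-cellulose disks and counted by liquid scintillation, corrected for unincubated blanks.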

[2] = molecular target: T1, Thymidine kinase, cytosolic (Cricetulus griseus); assay: Inhibition of thymidine kinase in BHK21 (C13) cells using thymidine as substrate assessed as formation of TMP at 1.4 mM; format: cell-based; details: Mesocricetus auratus; how it was run: as §1
[3] = molecular target: T1, Thymidine kinase, cytosolic (Cricetulus griseus); assay: Inhibition of thymidine kinase in BHK21 (C13) cells using thymidine as substrate assessed as formation of TMP at […]; format: cell-based; details: Mesocricetus auratus
[4] = molecular target: T1, Thymidine kinase, cytosolic (Cricetulus griseus); assay: Inhibition of thymidine kinase in BHK21 (C13) cells using thymidine as substrate assessed as formation of TMP at 0.74 mM; format: cell-based; details: Mesocricetus auratus; how it was run: as §1
[5] = molecular target: T1, Thymidine kinase, cytosolic (Cricetulus griseus); assay: Activity at thymidine kinase in BHK21 (C13) cells at 400 uM after 30 mins relative to thymidine; format: cell-based; details: Mesocricetus auratus
How it was run: (§2)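 Radiolabeled thymidine or 2'-deoxyuridine derivatives tested as substrates: 40 μL BHK21(C13) 100000g supernatant, Tris-HCl 0.05 M pH 8.0, ATP 5 mM, MgCl2 2.5 mM, no thymidine, 30 min at 37 °C. Products separated by paper electrophoresis in 0.05 M triethylammonium bicarbonate pH 7.6; radioactivity counted in the TMP region.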

[6] = molecular target: T1, Thymidine kinase, cytosolic (Cricetulus griseus); assay: Activity at thymidine kinase in BHK21 (C13) cells at 54 to 542 uM after 30 mins relative to thymidine; format: cell-based; details: Mesocricetus auratus; how it was run: as §2
[7] = molecular target: T1, Thymidine kinase, cytosolic (Cricetulus griseus); assay: Inhibition of thymidine kinase in BHK21 (C13) cells using thymidine as substrate assessed as formation of TMP at 12 mM; format: cell-based; details: Mesocricetus auratus; how it was run: as §1
[8] = molecular target: T1, Thymidine kinase, cytosolic (Cricetulus griseus); assay: Inhibition of thymidine kinase in BHK21 (C13) cells using thymidine as substrate assessed as formation of TMP at 6 mM; format: cell-based; details: Mesocricetus auratus; how it was run: as §1
[9] = molecular target: T1, Thymidine kinase, cytosolic (Cricetulus griseus); assay: Inhibition of thymidine kinase in BHK21 (C13) cells using thymidine as substrate assessed as formation of TMP at 13.2 mM; format: cell-based; details: Mesocricetus auratus; how it was run: as §1
[10] = molecular target: T1, Thymidine kinase, cytosolic (Cricetulus griseus); assay: Inhibition of thymidine kinase in BHK21 (C13) cells using thymidine as substrate assessed as formation of TMP at 6.6 mM; format: cell-based; details: Mesocricetus auratus; how it was run: as §1
[11] = molecular target: T2, Thymidine kinase 2, mitochondrial (Homo sapiens) (UniProt O00142); assay: Effect on human mitochondrial thymidine kinase using [14C]thymidine at 2 mM after 10 mins by liquid scintillation spectrometer analysis relative to control in presence of Mg2+
T2 sequence (whole entry): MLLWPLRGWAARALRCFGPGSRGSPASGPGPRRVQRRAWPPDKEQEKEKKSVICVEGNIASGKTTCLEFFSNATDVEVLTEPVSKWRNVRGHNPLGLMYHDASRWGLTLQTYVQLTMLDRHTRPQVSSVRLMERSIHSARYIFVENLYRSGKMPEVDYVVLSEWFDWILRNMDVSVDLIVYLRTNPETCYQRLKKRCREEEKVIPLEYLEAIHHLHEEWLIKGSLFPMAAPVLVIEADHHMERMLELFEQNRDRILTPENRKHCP

[12] = molecular target: T1, Thymidine kinase, cytosolic (Cricetulus griseus); assay: Effect on thymidine kinase in BHK21 (C13) cells using [14C]thymidine at 5 mM after 10 mins by liquid scintillation spectrometer analysis relative to control in presence of Mg2+; format: cell-based; details: Mesocricetus auratus
How it was run: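 BHK21(C13) high-speed supernatant, 10 min at 37 °C, [14C]TMP on DEAE-cellulose disks, scintillation counting. Phosphate donors (nucleoside triphosphates 5 mM, giving 2.5 mM Mg2+ triphosphates) tested with 14.4 μM [14C]thymidine. Inhibitor assays used 0.19 mM [14C]thymidine: 5-iodo nucleosides at 0.19 mM with saturating Mg2+-ATP, or dCTP 5 mM with ATP 5 mM and MgCl2 7.5 mM.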

[13] = molecular target: T3, Thymidine kinase, cytosolic (Homo sapiens) (UniProt P04183); assay: Effect on human cytoplasmic thymidine kinase using [14C]thymidine at 2 mM after 10 mins by liquid scintillation spectrometer analysis relative to control in presence of Mg2+
T3 sequence (whole entry): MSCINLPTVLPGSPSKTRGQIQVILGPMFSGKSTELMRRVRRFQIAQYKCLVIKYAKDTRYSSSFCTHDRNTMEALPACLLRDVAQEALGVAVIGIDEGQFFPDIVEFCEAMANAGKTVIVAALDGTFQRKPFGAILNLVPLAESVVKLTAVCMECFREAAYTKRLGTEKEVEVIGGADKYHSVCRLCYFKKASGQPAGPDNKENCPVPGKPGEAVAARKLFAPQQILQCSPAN

[14] = molecular target: T4, Thymidine kinase, cytosolic (Mus musculus, UniProt P04184); assay: Competitive inhibition of thymidine kinase in mouse Ehrlich's ascites cells
T4 sequence (P04184 whole entry): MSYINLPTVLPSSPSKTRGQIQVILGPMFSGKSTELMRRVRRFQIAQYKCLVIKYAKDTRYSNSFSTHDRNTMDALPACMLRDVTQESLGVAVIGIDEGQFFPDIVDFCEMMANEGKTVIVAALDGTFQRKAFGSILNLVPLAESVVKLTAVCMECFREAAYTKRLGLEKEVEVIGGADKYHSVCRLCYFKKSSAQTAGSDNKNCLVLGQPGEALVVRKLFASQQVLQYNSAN

[15] = molecular target: T1, Thymidine kinase, cytosolic (Cricetulus griseus); assay: Inhibition of thymidine kinase in BHK21 (C13) cells using thymidine as substrate assessed as formation of TMP at 4 mM; format: cell-based; details: Mesocricetus auratus; how it was run: as §1
[16] = molecular target: T1, Thymidine kinase, cytosolic (Cricetulus griseus); assay: Inhibition of thymidine kinase in BHK21 (C13) cells using thymidine as substrate assessed as formation of TMP at 2 mM; format: cell-based; details: Mesocricetus auratus; how it was run: as §1
[17] = molecular target: T1, Thymidine kinase, cytosolic (Cricetulus griseus); assay: Inhibition of thymidine kinase in BHK21 (C13) cells using thymidine as substrate assessed as formation of TMP at 0.1 mM; format: cell-based; details: Mesocricetus auratus; how it was run: as §1
[18] = molecular target: T1, Thymidine kinase, cytosolic (Cricetulus griseus); assay: Inhibition of thymidine kinase in BHK21 (C13) cells using thymidine as substrate assessed as formation of TMP at 0.2 mM; format: cell-based; details: Mesocricetus auratus; how it was run: as §1
[19] = molecular target: T1, Thymidine kinase, cytosolic (Cricetulus griseus); assay: Inhibition of thymidine kinase in BHK21 (C13) cells using [14C]thymidine at 50 uM after 10 mins by liquid scintillation spectrometer analysis relative to control in presence of Mg2+; format: cell-based; details: Mesocricetus auratus

Structure (SMILES): CCS[C@H]1C[C@H](n2cc(C)c(=O)[nH]c2=O)O[C@@H]1CO
- inhibition [1]: 31%
- inhibition [2]: 60%

Structure (SMILES): Nc1ccn([C@H]2C[C@H](O)[C@@H](CO)O2)c(=O)n1
- inhibition [3]: 10%
- inhibition [4]: 24%

Structure (SMILES): CC(=O)NCC(O)[C@H]1O[C@@H](n2cc(C)c(=O)[nH]c2=O)C[C@@H]1O (stereo in doubt; [14C]4a)
- Activity [5]: inactive

Structure (SMILES): CC(=O)NCc1cn([C@H]2C[C@H](O)[C@@H](CO)O2)c(=O)[nH]c1=O
- Activity [6]: < 0.25%
- inhibition [7]: 0%
- inhibition [8]: 0%

Structure (SMILES): CCCC(=O)NC[C@H]1O[C@@H](n2cc(C)c(=O)[nH]c2=O)C[C@@H]1O
- inhibition [9]: 77%
- inhibition [10]: 38%

Structure (SMILES): Nc1ncnc2c1ncn2[C@@H]1O[C@H](COP(=O)(O)OP(=O)(O)OP(=O)(O)O)[C@@H](O)[C@H]1O
- Activity [11]: 100%
- Activity [12]: 100%
- Activity [13]: 100%

Structure (SMILES): CC(=O)NCC(O)[C@H]1O[C@@H](n2cc(C)c(=O)[nH]c2=O)C[C@@H]1O (stereo in doubt; [14C]4b)
- Activity [5]: inactive

Structure (SMILES): CCOC1N([C@H]2C[C@H](O)[C@@H](CO)O2)C(=O)NC(=O)C1(C)Br (single isomer, unassigned; more polar)
- Ki [14]: 24 µM

Structure (SMILES): CC[S+]([O-])C[C@H]1O[C@@H](n2cc(C)c(=O)[nH]c2=O)C[C@@H]1O (some centres undefined)
- inhibition [3]: 30%
- inhibition [2]: 13%

Structure (SMILES): CCOC1N([C@H]2C[C@H](O)[C@@H](CO)O2)C(=O)NC(=O)C1(C)Br (single isomer, unassigned)
- Ki [14]: 24 µM

Structure (SMILES): Nc1ccn([C@@H]2O[C@H](COP(=O)(O)OP(=O)(O)OP(=O)(O)O)[C@@H](O)[C@H]2O)c(=O)n1
- Activity [11]: 79%
- Activity [12]: 15%
- Activity [13]: 21%

Structure (SMILES): O=C(CI)NCCC(=O)Nc1cn([C@H]2C[C@H](O)[C@@H](CO)O2)c(=O)[nH]c1=O
- inhibition [15]: 36%
- inhibition [16]: 22%

Structure (SMILES): O=c1ccn([C@H]2C[C@H](O)[C@@H](CO)O2)c(=O)[nH]1
- inhibition [17]: 38%
- inhibition [18]: 59%

Structure (SMILES): Nc1ncnc2c1ncn2[C@H]1C[C@H](O)[C@@H](COP(=O)(O)OP(=O)(O)OP(=O)(O)O)O1
- Activity [11]: 56%
- Activity [12]: 107%
- Activity [13]: 108%

Structure (SMILES): Cc1cn([C@H]2C[C@H](O)[C@@H](COP(=O)(O)OP(=O)(O)OP(=O)(O)O)O2)c(=O)[nH]c1=O
- inhibition [19]: Active
